Laboratory results as given in ChEMBL document CHEMBL3875163, “Novel urea and bis-urea primaquine derivatives with hydroxyphenyl or halogenphenyl substituents: Synthesis and biological evaluation” (Eur J Med Chem, 2016).
pIC50: −log10 of the molar value. Calls of active or inactive are those of the source. No cut-off for these calls is given here.

Key:
[1] = Growth inhibition of human NCI-H460 cells after 72 hrs by MTT assay; format: functional, cell-based; details: NCI-H460, 72 h
Method in brief: (§1)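 Modified NCI DTP protocol: cells in DMEM with 10% FBS, 2 mM glutamine, antibiotics, 37 °C, 5% CO2; seeded 1 × 10^4 to 3 × 10^4 cells/ml on day 0, exposed to five 10-fold dilutions (10^-8 to 10^-4 M) for 72 h; solvent control. MTT read-out; quadruplicate points in three experiments; IC50 by linear regression of growth percentages bracketing 50%.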

[2] = system: Glycine max; assay: Inhibition of soybean LOX assessed as reduction in conversion of sodium linoleate to 13-hydroperoxylinoleic acid at 1 x 10^-4 M relative to control
Method in brief: (§2)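 Soybean lipoxygenase incubated at room temperature with sodium linoleate (0.1 mM) and test compound (DMSO stocks); formation of 13-hydroperoxylinoleic acid read at 234 nm. Single-point screening at 1 × 10^-4 M; IC50 from several concentrations. At least triplicate.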

[3] = Antioxidant activity assessed as inhibition of AAPH-induced linoleic acid lipid peroxidation at 1 x 10^-4 M by UV-absorbance method relative to control; format: functional
Method in brief: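 Linoleic acid peroxidation: 16 mM sodium linoleate dispersion in 0.05 M phosphate buffer pH 7.4 at 37 °C under air, initiated by AAPH (40 mM solution); compound at 1 × 10^-4 M; oxidation followed at 234 nm. At least triplicate.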

[4] = Growth inhibition of human HeLa cells after 72 hrs by MTT assay; format: functional, cell-based
[5] = Growth inhibition of mouse L1210 cells after 72 hrs by MTT assay; format: functional, cell-based; details: L1210, 72 h
[6] = Growth inhibition of human SW620 cells after 72 hrs by MTT assay; format: functional, cell-based; details: SW-620, 72 h; method in brief: as §1
[7] = Antioxidant activity assessed as DPPH radical scavenging activity at 100 uM after 60 mins relative to control; format: functional
Method in brief: (§3)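 Compound in DMSO added to DPPH in absolute ethanol, 0.1 mM final; absorbance at 517 nm after 20 and 60 min at room temperature. At least triplicate.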

[8] = Antioxidant activity assessed as DPPH radical scavenging activity at 100 uM after 20 mins relative to control; format: functional; method in brief: as §3
[9] = Growth inhibition of human MIAPaCa2 cells after 72 hrs by MTT assay; format: functional, cell-based; details: MIA PaCa-2, 72 h
[10] = Inhibition of soybean LOX assessed as reduction in conversion of sodium linoleate to 13-hydroperoxylinoleic acid; parameters: species or system Glycine max; method in brief: as §2
[11] = Growth inhibition of human Molt4/C8 cells after 72 hrs by MTT assay; format: functional, cell-based; details: MOLT-4, 72 h
[12] = Growth inhibition of human CEM cells after 72 hrs by MTT assay; format: functional, cell-based; details: CCRF-CEM
[13] = Growth inhibition of human MCF7 cells after 72 hrs by MTT assay; format: functional, cell-based; details: MCF7, 72 h; method in brief: as §1
[14] = system: MCF7; assay: Potency index, ratio of ciplatin IC50 to compound IC50 for human MCF7 cells; format: functional
[15] = system: MCF7; assay: Induction of apoptosis in human MCF7 cells assessed as increase in number of necrotic cells at 0.31 uM after 72 hrs by Annexin-V FITC/propidium iodide staining based flow cytometry; format: functional, cell-based
Method in brief: (§4)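 MCF-7 treated 0.31 µM for 72 h, DMSO control. Washed cells at 1 × 10^6 per 100 µl Annexin V binding buffer, stained FITC Annexin V plus PI 15 min room temperature in dark; 10 000 cells by flow cytometry (ex 488, em 530/580 nm). Viable, early apoptotic, late apoptotic/necrotic and necrotic fractions; three experiments, Duncan test.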

[16] = Cell cycle arrest in human MCF7 cells assessed as decrease in G1 population at 0.31 uM after 24 hrs by propidium iodide staining based flow cytometry; format: functional
Method in brief: (§5)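 MCF-7 grown in EMEM with 10% FBS, L-glutamine, pyruvate, insulin; treated 0.31 µM for 24 h, DMSO (0.022%) vehicle control. Cells ethanol-fixed (70%, 24 h, -20 °C), RNase A 20 µg/ml 30 min 37 °C, PI 5.5 µg/ml 10 min dark; 20 000 cells by flow cytometry; G1, S, G2/M fractions; three independent experiments, Newman-Keuls test.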

[17] = Cell cycle arrest in human MCF7 cells assessed as increase in G2/M population at 0.31 uM after 24 hrs by propidium iodide staining based flow cytometry; format: functional; method in brief: as §5
[18] = system: MCF7; assay: Induction of apoptosis in human MCF7 cells assessed as increase in number of late apoptotic/necrotic cells at 0.31 uM after 72 hrs by Annexin-V FITC/propidium iodide staining based flow cytometry; format: functional, cell-based; method in brief: as §4
[19] = system: MCF7; assay: Induction of apoptosis in human MCF7 cells assessed as increase in cleaved PARP-1 expression at 0.31 uM after 72 hrs by immunoblot method; format: functional, cell-based
Method in brief: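 MCF-7 treated at 0.31 µM for up to 72 h, controls DMSO and 1 µM doxorubicin. Lysates (CelLytic M with protease inhibitors), BCA quantification; 5 µg protein on 4-20% gels, nitrocellulose transfer, milk block; anti-PARP-1 (1:1000), GAPDH loading control (1:5000) overnight 4 °C, HRP anti-rabbit 1:2000, ECL detection; three independent experiments.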

SMILES | pIC50 [1] | inhibition [2] [%] | inhibition [3] [%] | pIC50 [4] | pIC50 [5] | pIC50 [6] | Activity [7] [%] | Activity [8] [%] | pIC50 [9] | pIC50 [10] | pIC50 [11] | pIC50 [12] | pIC50 [13] | Ratio IC50 [14] | Activity [15] | Activity [16] | Activity [17] | Activity [18] | Activity [19]
COc1cc(NC(C)CCCNC(=O)NNC(=O)Nc2ccc(C(F)(F)F)cc2)c2ncccc2c1 (centres undefined) | 4.92 | 55.8 | 75.3 | 4.82 | 4.74 | 4.92 | 96.1 | 99 | 4.72 | 4.07 | 4.62 | 4.74 | 7.00 |  |  |  |  |  | 
COc1cc(NC(C)CCCNC(=O)NNC(=O)Nc2ccc(F)cc2)c2ncccc2c1 (centres undefined) | < 4.00 | 31.9 |  | ≤ 3.60 | 3.98 | < 4.00 |  | 7.6 | ≤ 3.60 |  | ≤ 3.60 | 3.93 | 6.51 | 42 | Active | Active | Active | Active | Active
